Molecules are shown by their SMILES. Active and inactive are the calls of the source. The rule behind the calls is not given here.

These results are taken from ChEMBL document CHEMBL3763084, “Design and synthesis of substituted pyrido[3,2-d]-1,2,3-triazines as potential Pim-1 inhibitors” (Bioorg Med Chem Lett, 2016).

The target of assay [1] is T1, Serine/threonine-protein kinase pim-1 (Homo sapiens, UniProt P11309). Briefly: Inhibition of Pim 1 (unknown origin) after 50 mins by HTRF method.
Assay [2] is described as follows: Antiproliferative activity against human PC3 cells after 96 hrs by MTT assay. The assay is classed as functional, cell-based. To be noted: PC-3, 96 h.
For a further assay, the system named is LNCaP. Briefly: Antiproliferative activity against human LNCAP cells after 96 hrs by MTT assay. Format: functional, cell-based.
The target in assay [3] is T1, Serine/threonine-protein kinase pim-1. In words: Inhibition of Pim1 in human PC3 cells assessed as decrease in 4E-BP1 phosphorylation at Thr37/46 residue after 24 hrs by western blot analysis. Format: cell-based. To be noted: PC-3. The essentials: (§1)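 PC-3 cells were exposed for 24 h to the test compound at 0, 5, 10 or 20 μM, with DMSO as the negative control and a reference Pim-1 inhibitor at 10 μM. Lysates were analysed by western blot for BAD phospho-Ser112, 4E-BP1 phospho-Thr37/46, c-Myc and total Pim-1.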

Assay [4] shares this target. Briefly: Inhibition of Pim1 in human PC3 cells assessed as decrease in BAD phosphorylation at Ser112 residue after 24 hrs by western blot analysis. Format: cell-based. The following applies: PC-3. A digest of the protocol:
as §1

The subject of a further assay is PC-3. Briefly: Effect on PIM1 expression in human PC3 cells at 5 to 20 uM after 24 hrs by western blot analysis. Format: functional, cell-based. A digest of the protocol:
as §1

Assay [5] addresses T1, Serine/threonine-protein kinase pim-1. Briefly: Inhibition of Pim1 in human PC3 cells assessed as decrease in c-Myc level at 5 to 20 uM after 24 hrs by western blot analysis. The assay is classed as cell-based. To be noted: PC-3. A digest of the protocol:
as §1

Assay [6] shares this target. To be noted: PC-3, 10 uM.
The target is the same in assay [7]. The following applies: PC-3, 10 uM. The source holds these as a separate data set.
The target is the same in assay [8]. To be noted: PC-3, 10 uM. The source holds these as a separate data set.

For the molecule `CC(C)(C)OC(=O)N1CCC(CNc2ccc3nnnc(Nc4cccc(OC(F)(F)F)c4)c3n2)CC1`, the 50% inhibitory concentration (IC50) in assay [1] is above 10 µM; in assay [2], above 100 µM; in the assay on LNCaP it was above 100 µM.
For the molecule `FC(F)(F)Oc1cccc(Nc2nnnc3ccc(N4CCC(N5CCCCC5)CC4)nc23)c1`, the concentration for half-maximal inhibition (IC50) in [1] is 2.47 µM; in assay [2], 5.58 µM; in the assay with LNCaP, 4.9 µM.
As to `FC(F)(F)Oc1cccc(Nc2nnnc3ccc(Cl)nc23)c1`, the figures for the half-inhibitory concentration (IC50) (in [1]; in assay [2]; in the assay on LNCaP) were above 10 µM, 5.99 µM and 8.62 µM, respectively.
For the molecule `CC1CCN(c2ccc3nnnc(Nc4cccc(OC(F)(F)F)c4)c3n2)CC1`, in assay [1], the 50% inhibitory concentration (IC50) is above 10 µM.
Take `CN1CCN(c2ccc3nnnc(Nc4cccc(OC(F)(F)F)c4)c3n2)CC1`: the IC50 in [1] was found to be 0.6 µM; in assay [2], 24 µM; in the assay with LNCaP it was 20.3 µM.
Regarding `CN1CCC(CNc2ccc3nnnc(Nc4cccc(OC(F)(F)F)c4)c3n2)CC1`, the figures for the half-inhibitory concentration (IC50) (in assay [1]; in assay [2]; with LNCaP) were 1.87 µM, 15.8 µM and 17.3 µM, respectively.
As to `CCOc1ccc2nnnc(Nc3cccc(OC(F)(F)F)c3)c2n1`, the values for the IC50 (in assay [1]; in [2]; with LNCaP) were above 10 µM, above 100 µM and above 100 µM, respectively.
Regarding `FC(F)(F)Oc1cccc(Nc2nnnc3ccc(NCC4CCNCC4)nc23)c1`, the IC50 in assay [1] came out at 0.8 µM; in assay [2], 8.32 µM; in the assay with LNCaP, 11.5 µM.
On to `FC(F)(F)Oc1cccc(Nc2nnnc3ccc(N4CCCC4)nc23)c1`, for which the half-inhibitory concentration (IC50) in [1] was above 10 µM; in assay [2], above 100 µM; in the assay on LNCaP, above 100 µM.
Molecule `CCCCOc1ccc2nnnc(Nc3cccc(OC(F)(F)F)c3)c2n1` yielded an IC50 in assay [1] above 10 µM.
For `FC(F)(F)Oc1cccc(Nc2nnnc3ccc(N4CCNCC4)nc23)c1`, the results for the IC50 (in [1]; in assay [2]; in the assay on LNCaP) were 0.69 µM, 11.5 µM and 8.51 µM, respectively.
In the case of `OCCNc1ccc2nnnc(Nc3cccc(OC(F)(F)F)c3)c2n1`, the half-maximal inhibitory concentration (IC50) in [1] was 2.1 µM; in assay [2], above 100 µM; in the assay with LNCaP, 42.9 µM.
`FC(F)(F)Oc1cccc(Nc2nnnc3ccc(N4CCC(N5CCCC5)CC4)nc23)c1`: the inhibition entry in assay [3] and in assay [4] was “Dose-dependent effect” throughout. Also, the 50% inhibitory concentration (IC50) in assay [1] was determined as 1.05 µM; in assay [2] it was 8.16 µM; with LNCaP, 10.7 µM. The outcome with PC-3 was inactive. In assay [5], the inhibition result is “Active”.
`CCN1CCN(c2ccc3nnnc(Nc4cccc(OC(F)(F)F)c4)c3n2)CC1`: the results for the half-maximal inhibitory concentration (IC50) (in [1]; in [2]; with LNCaP) were 2.04 µM, 16.9 µM and 14.3 µM, respectively.
Consider `CC1CCCCN1c1ccc2nnnc(Nc3cccc(OC(F)(F)F)c3)c2n1` (stereo not given), for which half-maximal inhibition in [1] (IC50) was put at 1.31 µM.
For `CN1CCC(CNc2ccc3ncc(-c4cccc(OC(F)(F)F)c4)n3n2)CC1` [SGI-1776], the inhibition result in assay [6], in [7] and in assay [8] was “Active” throughout. The IC50 in assay [2] is 4.86 µM; with LNCaP it was 6.85 µM.
For `FC(F)(F)Oc1cccc(Nc2nnnc3ccc(N4CCOCC4)nc23)c1`, the figures for the IC50 (in assay [1]; in assay [2]; in the assay on LNCaP) were 1.45 µM, 41 µM and 31 µM, respectively.
In turn, `COc1ccc2nnnc(Nc3cccc(OC(F)(F)F)c3)c2n1` had an IC50 in assay [1] of 2.02 µM. This counts as single-digit micromolar.
On to `CC(C)N1CCN(c2ccc3nnnc(Nc4cccc(OC(F)(F)F)c4)c3n2)CC1`, for which the values for the half-inhibitory concentration (IC50) (in assay [1]; in assay [2]; in the assay on LNCaP) were 1.08 µM, 13.8 µM and 10.7 µM, respectively.
